Most compounds without a hit are left out; they make up all but 2.6% or so of the library.
Rin1 Abl inh – blocks binding of human Rin1 to Abl; P00519+Q13671; TR-FRET Rin1/Abl binding, biochemical; inhibition, % at 7.35 µM; actives 0.4% (n = 360,000); in the data active = inhibition above about 5%, passing the limit was not always enough
Myeloid diff 2 – compounds promoting myeloid differentiation | ER-HoxA9 myeloid progenitors, lysozyme-GFP differentiation, flow cytometry | calls only at 10 µM | actives 1% (n = 360,000);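 active = normalized GFP-positive differentiation at or above the plate's own cutoff, the solvent-only control mean plus 3 SD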;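 also: cells exposed to compound for four days before flow analysis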
Rce1 inh – yeast Ras-converting enzyme inhibition. yeast membranes, quenched prenylated peptide cleavage fluorescence. calls only. Q03530. actives 0.27% (n = 290,000);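 active = fall in fluorescence gain of 50% or more versus controls, with final raw signal at or below 3038400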;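 also: plate controls were neutral control wells for no effect and wells lacking membranes for full effect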
SKN-1 block – blocks SKN-1 activity in C. elegans. C. elegans VP596 Pgst-4::GFP/RFP ratio, acrylamide-induced, 24 h. actives 0.49% (n = 360,000). inhibition, % at 21.8 µM;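 active = interference check ratio from 0.5 to 1.5 plus GFP to RFP signal ratio inhibition reaching or exceeding a fixed threshold, cut at about 30% in these data, passing the limit was not always enough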
GRK2 aptamer HTS – blocks RNA aptamer binding to human GRK2. P25098. bead flow cytometry, FAM-aptamer displacement from GRK2. inhibition of aptamer binding, % at 10 µM. actives 0.59% (n = 330,000). AID 488847;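 active = inhibition of aptamer binding above 40%, roughly 3 SD of noise, on plates passing a quality check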;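 also: median bead fluorescence of bound FAM aptamer so fluorescent compounds give negative values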
T cell HTS – modulates CD8 T cell binding to vesicles. actives 0.068% (n = 330,000). response (vesicle binding), % at 7 µM. 2C CD8+ T cell-vesicle binding, flow cytometry; hits give low values;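 active = response, share of CD8 T cells binding vesicles, and their 90th percentile fluorescence all below set limits, cut at about 80% in these data, passing the limit was not always enough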;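 also: values below 100% mean blocked vesicle binding to the CD8+ T cells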
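incubation = binding step 1.5 h, 37 °C, antibody labelling 20 min, ice | test system = 2C mouse CD8+ T cells | read-out basis = percent CD8+ FL2 mean versus row control | controls = Peptide-free naked vesicles (low) and QL9 vesicles with 0.7% DMSO vehicle (high) | detection = flow cytometry of vesicle-bound cells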
Myeloid diff CP1 – promotes myeloid progenitor differentiation. ER-HoxA9 myeloid progenitors, GFP/Mac1 double-positive flow. shares compounds with Myeloid diff 2. calls only. AID 651706. actives 2% (n = 2,300);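 active = share of green or green-and-red cells above 9 and 9% in run 1 or 4 and 3% in run 2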
GFP autofluor – counter-screen for myeloid differentiation promoters: compound fluorescence; shares compounds with Myeloid diff 2; AID 651707; actives 7.4% (n = 2,300); ER-HoxA9 myeloid progenitors, no estrogen, GFP autofluorescence flow cytometry; vehicle wells 0%, positive control 100%; fluorescence response, % (no concentration beside the values);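 active = over 5% cells positive for green fluorescent reporter, or over 2% positive for both it and APC stain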;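 also: range taken on the double positive population between DMSO and positive control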
* = called active by the depositor.

Results for CCCCCCc1cc2cc(S(=O)(=O)c3ccc(F)cc3)c(=O)oc2cc1O ?
Rin1 Abl inh: 2; Myeloid diff 2: inactive; Rce1 inh: inactive; SKN-1 block: 9; GRK2 aptamer HTS: 0; T cell HTS: 205

Results for Nc1ccccc1C(=O)NNC1=C(C(=O)C(F)(F)F)CCC1 ?
Rin1 Abl inh: -5; Myeloid diff 2: active; SKN-1 block: 13; GRK2 aptamer HTS: 0; T cell HTS: 334; Myeloid diff CP1: inactive; GFP autofluor: 2

What do the screens show for `COc1cccc(NCc2cc3c(C(C)(C)C)nn(-c4ccccc4)c3[nH]c2=O)c1`?
Rin1 Abl inh: 0; Myeloid diff 2: active; Rce1 inh: inactive; SKN-1 block: 7; GRK2 aptamer HTS: 1; T cell HTS: 248; Myeloid diff CP1: inactive; GFP autofluor: 0

Results for CCSc1nc2sc3c(c2c(=O)n1-c1ccccc1)CCN(C(C)C)C3 ?
Rin1 Abl inh: -2; Myeloid diff 2: active; Rce1 inh: inactive; SKN-1 block: 17; GRK2 aptamer HTS: 0; T cell HTS: 166; Myeloid diff CP1: inactive; GFP autofluor: 5

How did COc1ccc(C2C(C(=O)c3cccs3)=C(O)C(=O)N2CCN2CCOCC2)c(OC)c1 (centres undefined) do in these assays?
Rin1 Abl inh: 0; Myeloid diff 2: inactive; Rce1 inh: inactive; SKN-1 block: 2; GRK2 aptamer HTS: 1; T cell HTS: 71

Results for CCCC[n+]1ccn(C2=C([O-])c3ccccc3C(=O)/C2=N\S(=O)(=O)c2ccc(Br)cc2)c1 ?
Rin1 Abl inh: 0; Myeloid diff 2: inactive; Rce1 inh: inactive; SKN-1 block: 77; GRK2 aptamer HTS: 0; T cell HTS: 248; Myeloid diff CP1: inactive; GFP autofluor: 0

Results for O=C(/C=C/c1cccc(F)c1)Nc1cc(S(=O)(=O)N2CCOCC2)ccc1Cl ?
Rin1 Abl inh: 2; Myeloid diff 2: inactive; SKN-1 block: 8; GRK2 aptamer HTS: 0; T cell HTS: 145; Myeloid diff CP1: inactive; GFP autofluor: 0

How did CCOc1cc(S(=O)(=O)Nc2ccc(Cl)cn2)ccc1F do in these assays?
Rin1 Abl inh: 2; Myeloid diff 2: active; Rce1 inh: inactive; SKN-1 block: -10; GRK2 aptamer HTS: 0; T cell HTS: 231; Myeloid diff CP1: inactive; GFP autofluor: 0

How did COC(=O)/C(=C/Nc1ccccc1)[N+](=O)[O-] do in these assays?
Rin1 Abl inh: 1; Rce1 inh: inactive; SKN-1 block: 3; GRK2 aptamer HTS: 3; T cell HTS: 729; Myeloid diff CP1: inactive; GFP autofluor: 2

Results for Cc1cccc(Nc2ncccc2C(=O)NCc2cccs2)c1C ?
Rin1 Abl inh: -4; Myeloid diff 2: inactive; Rce1 inh: inactive; SKN-1 block: 18; GRK2 aptamer HTS: 2; T cell HTS: 469; Myeloid diff CP1: inactive; GFP autofluor: 0

What do the screens show for `Clc1cccc(OCc2nc(-c3ccncc3)n[nH]2)c1`?
Rin1 Abl inh: -2; Myeloid diff 2: inactive; Rce1 inh: inactive; SKN-1 block: -6; GRK2 aptamer HTS: 21; T cell HTS: 276; Myeloid diff CP1: inactive; GFP autofluor: 0

How did O=C1N(c2ccccc2)C(c2ccccc2)N2CCCN12 (centres undefined) do in these assays?
Rin1 Abl inh: 0; Myeloid diff 2: inactive; Rce1 inh: inactive; SKN-1 block: -9; GRK2 aptamer HTS: 0; T cell HTS: 528

How did C=CCn1cnnc1SCC(=O)N(C1CCCCC1)C1CCS(=O)(=O)C1 (centres undefined) do in these assays?
Rin1 Abl inh: 1; Myeloid diff 2: inactive; SKN-1 block: -3; GRK2 aptamer HTS: 1; T cell HTS: 409; Myeloid diff CP1: inactive; GFP autofluor: 0

How did Cc1ccc(NC(=O)CN2CCCC2c2cccn2C)c(Br)c1 (centres undefined) do in these assays?
Rin1 Abl inh: 0; Myeloid diff 2: inactive; SKN-1 block: 3; GRK2 aptamer HTS: 0; T cell HTS: 159

What do the screens show for `N/C(=N\OC(=O)C1CC1)c1ccc([N+](=O)[O-])s1`?
Rin1 Abl inh: -3; Myeloid diff 2: inactive; SKN-1 block: -9; GRK2 aptamer HTS: 1; T cell HTS: 673

Results for Cc1ccc(SCC(=O)NCC2COc3ccccc3O2)cc1 (centres undefined) ?
Rin1 Abl inh: 0; Myeloid diff 2: inactive; SKN-1 block: 5; GRK2 aptamer HTS: 0; T cell HTS: 203

How did CCCC(=O)Nc1nc2ccc(NC(=O)c3ccc(Br)o3)cc2s1 do in these assays?
Rin1 Abl inh: 1; Myeloid diff 2: active; Rce1 inh: inactive; SKN-1 block: -12; GRK2 aptamer HTS: 0; T cell HTS: 208; Myeloid diff CP1: inactive; GFP autofluor: 0

What do the screens show for `Oc1ccc2ccccc2c1/C=N/c1nccs1`?
Rin1 Abl inh: -1; Myeloid diff 2: inactive; Rce1 inh: inactive; SKN-1 block: 3; GRK2 aptamer HTS: 3; T cell HTS: 316

How did CN(C)c1cc[n+](CC(=O)c2ccc(Br)cc2)cc1 do in these assays?
Rin1 Abl inh: -3; Myeloid diff 2: inactive; Rce1 inh: inactive; SKN-1 block: -10; GRK2 aptamer HTS: 0; T cell HTS: 283

What do the screens show for `O=C(O)c1ccc(Cl)c(S(=O)(=O)Nc2ccc(OCc3ccccc3)cc2)c1`?
Rin1 Abl inh: 4; Myeloid diff 2: inactive; Rce1 inh: inactive; SKN-1 block: -3; GRK2 aptamer HTS: 0; T cell HTS: 178; Myeloid diff CP1: inactive; GFP autofluor: 0

How did CC(OCC(O)CN(C)Cc1nc2ccccc2c(=O)[nH]1)c1ccc(Cl)cc1 (centres undefined) do in these assays?
Rin1 Abl inh: 2; Myeloid diff 2: inactive; Rce1 inh: inactive; SKN-1 block: 4; GRK2 aptamer HTS: 0; T cell HTS: inactive

What do the screens show for `CCCOc1ccc([C@@H]2C3CN(C(=O)OCC)CC=C3C(C#N)=C(N)C2(C#N)C#N)cc1OC` (some centres undefined)?
Rin1 Abl inh: -2; Myeloid diff 2: active; Rce1 inh: inactive; SKN-1 block: 11; GRK2 aptamer HTS: 1; T cell HTS: 215; Myeloid diff CP1: inactive; GFP autofluor: 0

Results for CCOc1ccccc1NC(=O)NC1(C(=O)NCc2cccnc2)CCCCC1 ?
Rin1 Abl inh: 5; Myeloid diff 2: inactive; Rce1 inh: inactive; SKN-1 block: -1; GRK2 aptamer HTS: 0; T cell HTS: 244; Myeloid diff CP1: inactive; GFP autofluor: 0

How did Cc1ccc(OCCNC(=O)c2cc(C(=O)NCCOc3ccc(C)cc3)cc([N+](=O)[O-])c2)cc1 do in these assays?
Rin1 Abl inh: -2; Myeloid diff 2: inactive; Rce1 inh: inactive; SKN-1 block: -3; GRK2 aptamer HTS: 3; T cell HTS: 220
